In the library only some 4% were active in any assay of this set; here they are far more common.
KCNQ1 pot: human KCNQ1 channel potentiation or activation; CHO-K1 KCNQ1, thallium flux FluxOR fluorescence; hits give high values; B-score at 10 µM; hit rate 0.35% among 310,000;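 active = fluorescence ratio B-score, a plate-corrected score, at least three library SD, with initial intensity B-score within 5 SD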
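System: CHO-K1 cells stably expressing KCNQ1 / Medium: assay buffer for compound exposure, DMSO matched across wells / Reagent: thallium- and potassium-containing depolarizing buffer / Compound: one concentration, matched DMSO / Incubation: 20 min compound pretreatment at room temperature / Measured by: kinetic FluxOR fluorescence, 10 s baseline plus 110 s post-stimulus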
KCNQ1 inh: human KCNQ1 channel inhibition; B-score at 10 µM; CHO-K1 KCNQ1, FluxOR thallium flux fluorescence; hits give high values; hit rate 1.3% among 310,000;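 active = compounds whose thallium flux B-score, printed positive for inhibition, exceeds three library SD while starting fluorescence stays within three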;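 note: channel opened by potassium depolarization with thallium stimulus after 20 min compound exposure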
PHOSPHO1 inh: inhibitors of human PHOSPHO1 phosphatase. Q8TCT1. recombinant PHOSPHO1, absorbance phosphatase assay. inhibition, % at 13.3 µM. hit rate 1.1% among 290,000; in the data active = inhibition above about 60%
KCNK3 block: human KCNK3 channel inhibition, primary screen; B-score at 10 µM; O14649; hit rate 0.84% among 340,000; CHO-KCNK3 thallium flux, FluxOR fluorescence; hits give low values;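 active = B-score under library mean minus 4 SD, starting fluorescence ratio at most library mean plus 5 SD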;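 note: more negative B-score means stronger inhibition of thallium flux through KCNK3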
KCNK9 block: human KCNK9 channel inhibition; hit rate 1.2% among 310,000; AID 488922; Q9NPC2; HEK293 KCNK9, FluxOR thallium flux fluorescence; hits give low values; B-score at 10 µM;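 active = ratio B-score over 3 SD below the library mean, with starting fluorescence within 5 SD of its mean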;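 note: negative B-score means less thallium flux so channel inhibition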
Target sequence (Q9NPC2 whole entry, looked up): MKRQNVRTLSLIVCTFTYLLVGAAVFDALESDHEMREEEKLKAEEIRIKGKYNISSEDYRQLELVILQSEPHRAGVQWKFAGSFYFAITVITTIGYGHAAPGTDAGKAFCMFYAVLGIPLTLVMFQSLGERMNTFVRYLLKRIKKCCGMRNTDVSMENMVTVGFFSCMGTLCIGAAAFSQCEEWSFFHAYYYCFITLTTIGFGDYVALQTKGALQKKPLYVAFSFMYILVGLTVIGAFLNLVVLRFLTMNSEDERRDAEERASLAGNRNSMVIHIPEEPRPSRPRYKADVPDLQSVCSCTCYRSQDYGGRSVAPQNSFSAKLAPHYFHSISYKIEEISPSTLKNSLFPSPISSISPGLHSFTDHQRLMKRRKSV
hERG rescue: shields human hERG channel from block by proarrhythmic agents | activation (rescue from dofetilide block), less the hit threshold, % at 10 µM | AID 1511 | CHO-hERG, FluxOR thallium flux, dofetilide IC70 present | Q12809 | hit rate 0.51% among 310,000;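 active = activation above the mean of controls blocked by dofetilide plus 5 SD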;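 note: thallium influx through hERG after potassium depolarization seen as dye fluorescence rise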
Starred values were filed as active, the others as inactive; i = inactive; . = no result given.

SMILES	KCNQ1 pot	KCNQ1 inh	PHOSPHO1 inh	KCNK3 block	KCNK9 block	hERG rescue
CCn1c(C)c2c([n+]1CC)CC(C)(C)CC2=O	i	i	91*	i	i	-7
CCC1=NN(C(=O)C(=O)Nc2ccc(Br)cc2)C(O)(C(F)(F)F)C1 (stereo unspecified)	i	6*	-3	i	i	-3
C=CC[n+]1c(-c2ccc(C)cc2)csc1Nc1c(C)n(C)n(-c2ccccc2)c1=O	i	i	48	i	i	-5
O=C(Cc1ccc(Br)cc1)N(Cc1ccccc1)c1ccccn1	i	i	63*	i	i	-7
Cc1ccc(-c2csc(NC(=O)c3ccc(Br)cc3)c2C(=O)O)cc1	i	i	6	i	i	-15
COc1ccc(NC(=O)C2=CC(c3ccco3)=NS(=O)(=O)N2C)cc1	i	i	-56	i	i	-8
C=CCn1c(-c2cccn(Cc3cccc(Cl)c3)c2=O)n[nH]c1=S	i	i	98*	i	i	-5
O=C(NNc1ccccc1Br)C(O)(c1cccc(C(F)(F)F)c1)c1cccc(C(F)(F)F)c1	i	i	6	i	-8.3*	-6
Cc1cc(C)c(NC(=O)CSc2nccn2C)c(C)c1	i	i	0	i	i	-5
CN(CC(=O)Nc1ccccc1Cl)CC(=O)Nc1cccc2ccccc12	.	.	.	i	.	.
CCOC(=O)c1c(NC(C)=O)sc2c1CCC(C=O)=C2Sc1ccccc1	i	i	91*	i	-6.9*	-16
CCOC(=O)CNC(c1ccccc1)c1cc(Br)ccc1NC(=O)OCC (stereo unspecified)	i	i	24	i	i	-4
CSc1nc(-c2cccs2)c(C#N)c(=O)[nH]1	i	i	42	i	i	-6
O=C1c2cc([N+](=O)[O-])ccc2-c2cc(Br)c(N=C(NO)C(F)(F)F)cc21	.	.	.	-9.5*	.	.
COc1ccc(N2C(=O)C3CCCN3C2=O)cc1 (stereo unspecified)	i	i	-25	i	i	4.9*
Cc1ccc(C)c(S(=O)(=O)NCc2ccc(C(=O)N3CCCCC3C)cc2)c1 (stereo unspecified)	i	i	0	i	-6.8*	-14
COc1cc(/C=C2\SC(=O)N(c3ccc(O)cc3)C2=O)cc(OC)c1OC	i	i	28	i	i	-3
Cc1ccc2cccc(OCC(=O)N3CCc4ccccc43)c2n1	i	i	-8	i	i	50*
Cc1[nH]c2ccccc2c1/C=N/NC(N)=S	i	i	22	i	i	-12
O=C(Nc1ccc(Cl)c(Cl)c1)Nc1ccon1	i	i	48	i	i	-9
O=C(CN1C(=O)S/C(=C\C=C\c2ccccc2)C1=O)Nc1cccc(O)c1	i	i	-2	i	i	-7
COC(=O)C(CC(=O)O)NCc1ccco1 (stereo unspecified)	i	i	23	i	i	-8
COc1ccc(/C=C/c2nc(S(=O)(=O)c3ccccc3)c(N(C)C)o2)cc1OC	i	i	33	i	i	-5
COCCn1c(C)cc(C2=NNC(=Nc3ccccc3F)SC2)c1C	i	i	88*	i	i	-15
CCn1c(-c2cc(OC)c(OC)c(OC)c2)n[nH]c1=S	i	i	-37	i	i	-8
SMILES	KCNQ1 pot	KCNQ1 inh	PHOSPHO1 inh	KCNK3 block	KCNK9 block	hERG rescue
O=C(CN1CCN(c2ccc(O)cc2)CC1)N1CCc2ccccc21	i	i	27	i	i	-3
Cn1c(=O)c(=O)n(C)c2cc(S(=O)(=O)NCCOc3ccccc3Cl)ccc21	i	i	-16	i	i	-6
CN(C)c1ccc(NC2=C(Cl)C(=O)c3ccccc3C2=O)cc1	i	i	11	i	i	-10
COc1ccc(Nc2ccc([N+](=O)[O-])c3nonc23)c(OC)c1	i	i	.	i	i	-4
COc1cc(C(=O)CCN2CCC(c3ccccc3)C2)cc(OC)c1OC (stereo unspecified)	11*	i	-16	i	i	-15
CCN(CC)S(=O)(=O)c1ccc(C(=O)N2CCCCC2)cc1	i	i	-12	i	i	-13
CCC1(C(=O)O)NC(c2cc(OC)ccc2O)C2C(=O)N(Cc3ccccc3)C(=O)C21 (stereo unspecified)	i	i	-2	i	i	5.5*
COc1ccc(NC(=O)CCc2nnc3ccc(N4CCC5(CC4)OCCO5)nn23)cc1	i	i	24	i	i	-6
CC1CCCC(NC(=O)CNC(=S)N(Cc2ccccc2)Cc2cccs2)C1C (stereo unspecified)	i	9*	-13	i	i	-10
CCN1CCc2c(sc(NC(=S)NC(=O)c3ccc(Cl)cc3)c2C(N)=O)C1	i	i	67*	i	i	-7
CCC1(c2ccccc2)NC(=S)N(c2ccc(C)cc2)N1 (stereo unspecified)	52*	i	2	i	i	75*
O=C1C2C3C=CC(C4CC34)C2C(=O)N1Cc1ccco1 (stereo unspecified)	i	i	-2	i	i	-3
Cc1cc(C)n(CCOc2ccc(Cl)cc2Cl)n1	i	i	13	i	i	9.2*
COc1ccc(-n2cc(C(=O)c3cc(Cl)ccc3O)cc(C#N)c2=O)cc1	i	6*	7	i	i	-3
CN1/C(=C\C=[N+](C)c2ccccc2)C(C)(C)c2ccccc21	i	8*	-50	i	i	-18
COc1ccc(C(=O)Nc2ccc(C(=O)N3CCCCC3C)cc2)c(OC)c1OC (stereo unspecified)	i	i	75*	i	i	-9
c1ccc(CCc2nn3c(Cn4cnc5ccccc54)nnc3s2)cc1	i	i	69*	i	i	0
CC(C)OC(=O)CC(=O)CSc1nc2c(cc1C#N)CCC2	i	i	50	i	i	1
C/C(=N\O)C(=O)OC1CC(C)CCC1C(C)C (stereo unspecified)	i	i	-13	i	i	-8
CCn1c(=O)c(C(=O)NCc2ccccc2)c(O)c2ccccc21	i	i	19	i	i	-7
COc1c(C)cc(C(=O)C2CCCN(C(=O)c3cc(C)n(C)n3)C2)cc1C (stereo unspecified)	i	i	24	i	i	-1
COc1ccccc1C(=O)Nc1nc(-c2cccs2)c(NC(C)=O)s1	i	i	19	i	i	-15
O=C(Nc1cccc(S(=O)(=O)N2CCCCC2)c1)c1cc2ccccc2o1	.	.	.	-11*	.	.
CC(=O)Nc1sc(NC(=O)c2ccccc2)nc1-c1cccs1	i	i	1	i	i	5.5*
Cc1cc(N)ccc1N1CCCC1	i	7*	2	i	i	-8

Compound activity from PubChem.
